{"data": "Experimental data collected from several papers", "BCHE": "Cholinesterase (BCHE, Homo sapiens, UniProt P06276)", "Oprk1": "Kappa-type opioid receptor (Oprk1, Mus musculus, UniProt P33534)", "note": "Lines come from different studies, so protocols differ."}
{"Compound": "CCCC[C@H](NC(C)=O)C(=O)N[C@H]1CC(=O)NCCCC[C@@H](C(=O)N2CCC[C@@H]2C(=O)N[C@@H](C(=O)N2CCC[C@@H]2C(N)=O)C(C)C)NC(=O)[C@H](Cc2c[nH]c3ccccc23)NC(=O)[C@H](CCCNC(=N)N)NC(=O)[C@@H](Cc2ccccc2)NC(=O)[C@@H]2CCCN2C1=O", "target": "Melanocortin receptor 4 (MC4R, Homo sapiens, UniProt P32245)", "test": "cAMP, agonist", "quantity": "EC50", "result": "0.89 nM"}
{"Compound": "CC(C)c1cc2c(c(O)c1O)[C@@]13CCCC(C)(C)[C@@H]1[C@H](OC3=O)[C@H]2O", "target": "BCHE", "test": "enzyme activity, inhibitor, absorbance", "quantity": "Ki", "result": "0.2 nM"}
{"Compound": "CCCC(=O)CC(=O)N[C@H]1CCOC1=O", "target": "qscR (Pseudomonas aeruginosa, UniProt G3XD77)", "test": "reporter gene, agonist", "quantity": "EC50", "result": "13000 nM"}
{"Compound": "Cc1c(CC(=O)N[C@@H](CN2CCc3ccccc3C2)C(C)C)cccc1[N+](=O)[O-]", "target": "Oprk1", "test": "ligand displacement, radioligand", "quantity": "Ki", "result": "3380 nM"}
{"Compound": "C=CCc1ccc(O)c(-c2cc(CC=C)ccc2O)c1", "target": "BCHE", "test": "enzyme activity, inhibitor, Ellman", "quantity": "IC50", "result": "> 100000 nM"}
{"Compound": "COc1cc(/C=C/C(=O)O)ccc1OCc1cn(CC(=O)Nc2ccc(Cl)cc2Cl)nn1", "target": "BCHE", "test": "enzyme activity, inhibitor, Ellman", "quantity": "Ki", "result": "1850 nM"}
{"Compound": "CC(C)c1cc2c(c(O)c1O)[C@@]13CCCC(C)(C)[C@@H]1[C@@H](O)[C@@H]2OC3=O", "target": "BCHE", "test": "enzyme activity, inhibitor, absorbance", "quantity": "Ki", "result": "0.33 nM"}
{"Compound": "C=CCOc1ccc(C(=O)/C=C/c2ccc(OC)cc2)c(OS(=O)(=O)c2ccccc2[N+](=O)[O-])c1I", "target": "BCHE", "test": "enzyme activity, inhibitor", "quantity": "IC50", "result": "14200 nM"}
{"Compound": "COc1cc2c(cc1OC)CN(CCc1ccc(NC(=O)c3cccc4c(=O)c5cccc(OC)c5[nH]c34)cc1)CC2", "target": "Muscarinic acetylcholine receptor M5 (CHRM5, Homo sapiens, UniProt P08912)", "test": "cell-free assay", "quantity": "Ki", "result": "> 10000 nM"}
{"Compound": "CC(C)[C@@H](CN1CCc2ccccc2C1)NC(=O)Cc1c[nH]c2ccccc12", "target": "Oprk1", "test": "ligand displacement, radioligand", "quantity": "Ki", "result": "2750 nM"}
{"Compound": "C=CCOc1ccc(C(=O)/C=C/c2ccc(OC)cc2)c(OS(=O)(=O)c2ccc(OC)cc2)c1I", "target": "BCHE", "test": "enzyme activity, inhibitor", "quantity": "IC50", "result": "30100 nM"}
{"Compound": "CC(C)c1cc2c(c(O)c1O)[C@@]13CCCC(C)(C)[C@@H]1C[C@@H]2OC3=O", "target": "BCHE", "test": "enzyme activity, inhibitor, absorbance", "quantity": "Ki", "result": "0.3 nM"}
{"Compound": "C=CCOc1ccc(C(=O)/C=C/c2cccc(F)c2)c(OS(=O)(=O)c2ccc(OC)cc2)c1I", "target": "BCHE", "test": "enzyme activity, inhibitor", "quantity": "IC50", "result": "14500 nM"}
{"Compound": "CC(C)c1cc2c(c(O)c1O)[C@@]1(C(=O)O)CCCC(C)(C)[C@@H]1CC2", "target": "BCHE", "test": "enzyme activity, inhibitor", "quantity": "IC50", "result": "0.66 nM"}
{"Compound": "CC(C)[C@H](CN1CCc2ccccc2C1)NC(=O)c1cccc(-c2cccc(O)c2)c1", "target": "Oprk1", "test": "ligand displacement, radioligand", "quantity": "Ki", "result": "870 nM"}
{"Compound": "COc1c2c(cc3c1-c1c(cc4c(c1OC)OCO4)C[C@H](C)[C@H](C)C3)OCO2", "target": "Cocaine esterase (CES2, Homo sapiens, UniProt O00748)", "test": "enzyme activity, inhibitor, fluorescence", "quantity": "IC50", "result": "1340 nM"}
{"Compound": "C=CCOc1ccc(C(=O)/C=C/c2ccc(OC)cc2)c(OS(=O)(=O)c2ccc(F)cc2)c1I", "target": "BCHE", "test": "enzyme activity, inhibitor", "quantity": "IC50", "result": "11300 nM"}
